In article PMC7610535 (Nature chemical biology, 2020):
Residue numbers refer to the chain shown, from its start.

Columns and labels:
IMR5 cells = experiment: BrdU/PI flow cytometry, cell cycle distribution of IMR5 cells; assay type: cell-based, human; settings: IMR5 cells without ectopic AURORA-A, 1 µM, 18 hours
Outline: (§1)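 Cells were pulsed with 10 µM BrdU for 1 h, washed in ice-cold PBS and fixed overnight in 80% ethanol at −20 °C. After a 1% BSA/PBS-T wash, they were stained 30 min at 37 °C with RNase A (24 µg/ml) and propidium iodide (54 µM), then analysed by flow cytometry. For IMR5, the EtOH-treated cells of the doxycycline-inducible line served as the non-overexpressing cells.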

AURORA-B = AURORA-B (Homo sapiens, UniProt Q96GD4); experiment: AURORA-B-NanoLuc target engagement assay; assay type: binding; settings: AURORA-B EC50 (µM), HEK293 cells, energy transfer probe, 2 hours, mean ± s.e.m, n = 2
[1] = target: AURORA-A/CEREBLON(TBD) complex (Homo sapiens, UniProt O14965+Q96SW2); experiment: Isothermal titration calorimetry, ternary complex; assay type: binding
MV4-11 cells [2] = experiment: BrdU/PI flow cytometry, cell cycle distribution of MV4-11 cells; assay type: cell-based, human; settings: 0.5 µM, 12 hours
Outline: as §1

AURORA-A [3] = target: T1, AURORA-A (Homo sapiens, UniProt O14965); experiment: AURORA-A-NanoLuc target engagement assay; assay type: binding
T1 sequence (O14965 1-403): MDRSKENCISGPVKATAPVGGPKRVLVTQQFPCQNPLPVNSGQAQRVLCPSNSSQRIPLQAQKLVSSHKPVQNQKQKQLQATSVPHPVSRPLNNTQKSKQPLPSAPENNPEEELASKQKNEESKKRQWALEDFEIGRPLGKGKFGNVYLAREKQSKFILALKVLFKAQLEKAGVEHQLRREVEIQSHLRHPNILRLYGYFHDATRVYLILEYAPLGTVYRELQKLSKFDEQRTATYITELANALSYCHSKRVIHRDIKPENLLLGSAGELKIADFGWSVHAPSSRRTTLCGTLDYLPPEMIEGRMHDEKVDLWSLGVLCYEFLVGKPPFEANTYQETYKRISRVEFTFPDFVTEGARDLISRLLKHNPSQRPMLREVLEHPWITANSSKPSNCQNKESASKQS

MV4-11 cells [4] = experiment: Annexin/PI flow cytometry, MV4-11 cells; assay type: cell-based, human; settings: 0.5 µM, 72 hours
Outline: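 MV4-11 cells were collected together with their culture medium, washed in ice-cold PBS and stained with Annexin V/Pacific Blue in HEPES/NaCl/CaCl2 binding buffer for 15 min at room temperature in the dark. Propidium iodide in buffer was added before flow cytometry. Early (annexin+, PI−) and late (annexin+, PI+) apoptotic cells were counted over 50,000 events.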

AURORA-A^Imut = target: T2, AURORA-A^Imut (Homo sapiens, UniProt O14965, A267W/E239R/F157E/I158E/I57V/K153E/K156E/K224E/P191W/R137E/R189E/R375E/S266W); experiment: Depletion of AURORA-A interface mutant in MV4-11 cells; assay type: cell-based; settings: 12 mutated amino acids in the presumed interface with CEREBLON
T2 sequence (O14965 1-403 I57V/R137E/K153E/K156E/F157E/I158E/R189E/P191W/K224E/E239R/S266W/A267W/R375E): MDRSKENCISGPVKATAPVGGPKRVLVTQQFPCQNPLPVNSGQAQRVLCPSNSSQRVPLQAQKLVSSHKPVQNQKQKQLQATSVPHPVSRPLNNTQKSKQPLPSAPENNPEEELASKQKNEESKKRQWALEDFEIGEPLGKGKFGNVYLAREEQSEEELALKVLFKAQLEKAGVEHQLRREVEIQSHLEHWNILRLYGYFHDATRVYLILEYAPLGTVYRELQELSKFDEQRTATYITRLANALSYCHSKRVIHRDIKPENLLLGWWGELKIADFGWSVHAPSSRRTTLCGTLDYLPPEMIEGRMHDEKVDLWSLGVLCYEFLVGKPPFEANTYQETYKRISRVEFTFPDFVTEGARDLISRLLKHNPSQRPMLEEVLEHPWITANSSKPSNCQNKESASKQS
Outline: (§2)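 HiBiT-tagged wild-type or mutant AURORA-A was expressed stably in MV4-11 cells (infected twice, 24 h apart, selected 72 h after infection). Cells were exposed to serial dilutions of the test compound for 6 h and lysed with lytic detection reagent containing the LgBiT fragment. Luminescence was then read. DC50 and DCmax were derived from the concentration–response data.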

[5] = target: AURORA-A-CEREBLON complex (Homo sapiens, UniProt O14965+Q96SW2); experiment: HA immunoprecipitation of AURORA-A, co-precipitated CEREBLON; assay type: binding; settings: MV4-11 cell extracts, 0.5 µM degrader
AURORA-A^D274N = target: T3, AURORA-A^D274N (Homo sapiens, UniProt O14965, D274N); experiment: Immunoblot of HA-tagged kinase-dead AURORA-A^D274N; assay type: cell-based; settings: 1 µM, 18 hours
T3 sequence (O14965 1-403 D274N): T1 sequence (O14965 1-403) with D274N

AURORA-A^K162R = AURORA-A^K162R (Homo sapiens, UniProt O14965+Q96SW2, I57V/K162R); experiment: Immunoblot of HA-tagged kinase-dead AURORA-A^K162R; assay type: cell-based; settings: 1 µM, 18 hours
AURORA-A^P191W = target: T4, AURORA-A^P191W (Homo sapiens, UniProt O14965, P191W); experiment: HiBiT assay of AURORA-A^P191W in MV4-11 cells; assay type: cell-based; settings: 6 hours
T4 sequence (O14965 1-403 P191W): T1 sequence (O14965 1-403) with P191W
Outline: as §2

AURORA-A [6] = target: T1, AURORA-A; experiment: HiBiT assay: AURORA-A levels based on luciferase measurements in MV4-11 cells; assay type: cell-based
Outline: as §2

Sequence of AURORA-A^K162R (O14965 whole entry I57V/K162R): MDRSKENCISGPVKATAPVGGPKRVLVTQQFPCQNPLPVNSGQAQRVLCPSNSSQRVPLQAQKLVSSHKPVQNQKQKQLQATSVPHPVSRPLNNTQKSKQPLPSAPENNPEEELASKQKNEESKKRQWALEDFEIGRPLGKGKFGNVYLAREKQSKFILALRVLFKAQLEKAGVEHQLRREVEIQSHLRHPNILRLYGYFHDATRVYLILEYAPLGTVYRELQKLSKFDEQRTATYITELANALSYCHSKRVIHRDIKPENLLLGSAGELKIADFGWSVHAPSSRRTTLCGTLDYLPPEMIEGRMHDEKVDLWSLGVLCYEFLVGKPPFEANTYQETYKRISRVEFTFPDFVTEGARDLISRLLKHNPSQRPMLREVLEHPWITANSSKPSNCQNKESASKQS
Sequence of AURORA-A^K162R (Q96SW2 whole entry): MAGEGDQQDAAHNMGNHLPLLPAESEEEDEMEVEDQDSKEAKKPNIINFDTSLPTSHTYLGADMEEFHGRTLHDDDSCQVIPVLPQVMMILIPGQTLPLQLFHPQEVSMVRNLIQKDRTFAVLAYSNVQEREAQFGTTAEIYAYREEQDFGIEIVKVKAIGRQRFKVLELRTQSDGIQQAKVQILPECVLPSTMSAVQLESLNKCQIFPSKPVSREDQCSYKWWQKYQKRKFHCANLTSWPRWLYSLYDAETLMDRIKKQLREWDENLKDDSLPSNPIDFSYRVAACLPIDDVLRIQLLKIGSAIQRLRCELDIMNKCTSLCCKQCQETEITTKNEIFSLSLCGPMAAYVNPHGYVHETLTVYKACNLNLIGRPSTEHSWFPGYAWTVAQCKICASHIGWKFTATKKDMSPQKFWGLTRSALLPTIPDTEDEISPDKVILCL
Sequence of AURORA-A^K162R (Q16531 whole entry partner): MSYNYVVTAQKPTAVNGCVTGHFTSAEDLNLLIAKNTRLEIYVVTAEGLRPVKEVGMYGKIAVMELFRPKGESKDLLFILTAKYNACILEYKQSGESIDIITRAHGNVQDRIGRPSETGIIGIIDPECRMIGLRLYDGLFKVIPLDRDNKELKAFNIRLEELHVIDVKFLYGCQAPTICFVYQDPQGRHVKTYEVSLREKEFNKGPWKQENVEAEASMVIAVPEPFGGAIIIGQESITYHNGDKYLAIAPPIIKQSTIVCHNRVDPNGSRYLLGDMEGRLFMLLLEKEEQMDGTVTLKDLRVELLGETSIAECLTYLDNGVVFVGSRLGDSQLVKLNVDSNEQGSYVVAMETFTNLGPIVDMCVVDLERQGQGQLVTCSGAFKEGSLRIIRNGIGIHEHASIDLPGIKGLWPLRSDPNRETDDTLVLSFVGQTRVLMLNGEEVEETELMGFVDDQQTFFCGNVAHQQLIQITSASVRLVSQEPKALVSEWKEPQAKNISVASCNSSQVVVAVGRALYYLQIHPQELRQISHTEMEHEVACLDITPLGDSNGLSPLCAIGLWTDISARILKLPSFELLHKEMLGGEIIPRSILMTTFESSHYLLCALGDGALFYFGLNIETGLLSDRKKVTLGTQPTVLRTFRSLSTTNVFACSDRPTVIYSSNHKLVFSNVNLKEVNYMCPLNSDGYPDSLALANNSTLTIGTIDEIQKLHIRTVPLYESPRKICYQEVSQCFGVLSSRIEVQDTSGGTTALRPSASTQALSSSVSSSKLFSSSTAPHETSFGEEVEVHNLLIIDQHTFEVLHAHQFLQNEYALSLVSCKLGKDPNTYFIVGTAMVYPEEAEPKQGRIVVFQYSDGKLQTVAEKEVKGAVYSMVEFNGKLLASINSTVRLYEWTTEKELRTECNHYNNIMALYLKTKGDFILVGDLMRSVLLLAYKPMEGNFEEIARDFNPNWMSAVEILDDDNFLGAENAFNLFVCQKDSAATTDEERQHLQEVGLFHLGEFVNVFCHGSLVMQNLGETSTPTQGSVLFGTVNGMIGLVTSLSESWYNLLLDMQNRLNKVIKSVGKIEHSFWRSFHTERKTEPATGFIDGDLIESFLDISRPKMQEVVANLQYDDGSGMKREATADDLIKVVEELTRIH
Sequence of AURORA-A/CEREBLON(TBD) complex (Q96SW2 320-428, one chain of several): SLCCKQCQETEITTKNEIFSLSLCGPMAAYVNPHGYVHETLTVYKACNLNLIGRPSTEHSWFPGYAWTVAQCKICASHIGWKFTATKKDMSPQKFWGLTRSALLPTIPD
Sequence of AURORA-B (Q96GD4 whole entry): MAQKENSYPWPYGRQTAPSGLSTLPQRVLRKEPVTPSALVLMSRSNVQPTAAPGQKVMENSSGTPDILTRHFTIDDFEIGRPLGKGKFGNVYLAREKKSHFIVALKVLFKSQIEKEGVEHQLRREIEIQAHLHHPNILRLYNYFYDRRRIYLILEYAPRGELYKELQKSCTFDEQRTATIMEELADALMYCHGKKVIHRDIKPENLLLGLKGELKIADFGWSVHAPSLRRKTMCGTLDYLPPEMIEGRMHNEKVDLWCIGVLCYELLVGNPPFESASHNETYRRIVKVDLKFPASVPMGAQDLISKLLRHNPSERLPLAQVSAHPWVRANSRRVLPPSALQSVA
Sequence of AURORA-A-CEREBLON complex (Q96SW2 whole entry, one chain of several): as the sequence (Q96SW2 whole entry) above
Sequence of AURORA-A-CEREBLON complex (Q16531 whole entry partner, one chain of several): as the sequence (Q16531 whole entry partner) above

EC50 (AURORA-B): 1.4 µM
Kd [1]: 183 nM
EC50 (AURORA-A [3]): 193 nM
difference of affinities for AURORA-A and AURORA-B (AURORA-A [3]; AURORA-A vs AURORA-B, depending on experimental conditions (BRET, Kinobeads)): 3- to 50 fold
JB170-mediated depletion of AURORA-A^Imut (AURORA-A^Imut): not depleted
CEREBLON co-precipitation with HA-tagged AURORA-A [5]: efficient CEREBLON co-precipitation
JB170-mediated depletion of AURORA-A^P191W (AURORA-A^P191W): abolished JB170-mediated depletion
concentration of maximal depletion of AURORA-A (DCmax) (AURORA-A [6]; HiBiT-AURORA-A, 6 hours): 300 nM
concentrations ineffective in depleting AURORA-A (Hook effect) (AURORA-A [6]; immunoblot and luminescence assays): ≥ 10 µM
SMILES: COc1cc(Nc2ncc3c(n2)-c2ccc(Cl)cc2C(c2c(F)cccc2OC)=NC3)ccc1C(=O)NCCOCCOCCNC(=O)COc1cccc2c1C(=O)N(C1CCC(=O)NC1=O)C2=O (centres unmarked) [JB170]
cell cycle distribution (IMR5 cells): induced an accumulation of BrdU-negative cells in S-phase, but did not induce G2/M arrest
cell cycle distribution (MV4-11 cells [2]): delayed or arrested S-phase progression
annexin-positive cells (MV4-11 cells [4]): 56%
depletion of AURORA-A^D274N (AURORA-A^D274N): depleted by JB170 to a similar degree as the unmutated protein
depletion of AURORA-A^K162R (AURORA-A^K162R): depleted by JB170 to a similar degree as the unmutated protein
